Ki and Dopamine release data for 29 molecules are collected here from ChEMBL document CHEMBL1127302 (J Med Chem, 1994).

SMILES strings stand for the structures.

Experiment [1] concerns the target Neuronal acetylcholine receptor. Kind of experiment: In vitro binding affinity to neuronal nAChRs was determined by measuring the displacement of [3H]cytisine in rat brain. The format is tissue-based. In short, it runs like this: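 Whole rat brain membrane preparation; displacement of [3H]cytisine from neuronal nAChRs. Binding normalised to equilibrium dissociation constants (Ki). Values are means ± SEM.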
(In general: In a radioligand displacement assay an active substance lowers the binding of a labelled ligand.)

The target in experiment [2] is Neuronal acetylcholine receptor (Rattus norvegicus) (UniProt P04757+P09483+P12389+P12390+P12392+P43144+Q9JLB5+P12391+P43143+P20420+Q05941). The experiment in a line: In vitro neuronal nAChRs evoked [3H]dopamine release was determined in rat striatal slices at concentration of 10e-6 M. The format is functional.

As to `CCOC(=O)c1cc([C@H]2CCCN2C)on1`, the Ki (in general, the dissociation constant of the complex between target and ligand, obtained from inhibition or displacement) in experiment [1] came out at 0.89 µM.

With `CN1CCC[C@@H]1c1cccnc1`, the Dopamine release in experiment [2] is 114%.

Regarding `CCCCc1cc([C@H]2CCCN2)on1`, in experiment [1], the affinity corresponds to a Ki of 5 µM.

As for `c1ccc(-c2cc([C@H]3CCCN3)on2)cc1`, the Ki in experiment [1] is > 10 µM.

In experiment [2], `CN1CCC[C@H]1c1cccnc1` gave a Dopamine release of 126%.

Take `Cc1cc([C@@H]2CCCN2C)sn1`: the Dopamine release in experiment [2] was found to be 22%.

As to `Cc1cc([C@H]2CCCN2)sn1`, affinity in experiment [1] was put at a Ki of 0.051 µM. For the same molecule, the Dopamine release in experiment [2] is 61%.

`Cc1cc([C@@H]2CCCN2)sn1` came in with a Ki in experiment [1] of 0.228 µM. For the same molecule, the Dopamine release in experiment [2] amounted to 56%.

Turning to `c1cncc([C@@H]2CCCN2)c1`, the Dopamine release in experiment [2] turned out to be 155%.

`Cc1cc([C@@H]2CCCN2C)on1`: the Dopamine release in experiment [2] was 85%.

Molecule `CN1CCC[C@@H]1c1cc(C(F)(F)F)no1` returned a Ki in experiment [1] of 0.0061 µM. Moreover, the Dopamine release in experiment [2] is 92%.

The molecule `Cc1cc([C@H]2CCCN2C)on1` yielded a Dopamine release in experiment [2] of 95%.

In turn, `CN1CCC[C@@H]1c1cc(Cc2ccccc2)no1` returned a Ki in experiment [1] of 0.0074 µM. The Dopamine release in experiment [2] was found to be 30%.

Regarding `CCCc1cc([C@H]2CCCN2)on1`, in experiment [1], the inhibition constant (Ki) was > 10 µM.

For `Cc1cc([C@@H]2CCCN2)on1`, the Ki in experiment [1] was 0.0074 µM. For the same molecule, in experiment [2], the Dopamine release turned out to be 111%.

In experiment [1], `CCc1cc([C@H]2CCCN2C)on1` gave an inhibition constant (Ki) of 0.0076 µM. The molecule also showed a Dopamine release in experiment [2] of 78%.

In the case of `COCc1cc([C@H]2CCCN2C)on1`, the affinity in experiment [1], expressed as Ki, was 0.0219 µM. In experiment [2], this molecule registered a Dopamine release of 51%.

For `CCc1cc([C@@H]2CCCN2)on1`, in experiment [1], the affinity, expressed as Ki, was 0.0117 µM. Moreover, the Dopamine release in experiment [2] was 79%.

In experiment [1], `CCCc1cc([C@H]2CCCN2C)on1` came in with an inhibition constant (Ki) of 0.014 µM. The molecule further yielded a Dopamine release in experiment [2] of 45%.

Consider `CN1CCC[C@@H]1c1cc(-c2ccccc2)no1`, for which the Ki in experiment [1] was found to be 0.788 µM.

In turn, `Cc1cc([C@H]2CCCN2C)no1` had a Ki in experiment [1] of 1.33 µM.

In turn, `CCN1CCC[C@@H]1c1cc(C)no1` showed a Ki in experiment [1] of 0.0343 µM. The same molecule displayed a Dopamine release in experiment [2] of 64%.

`Cc1cc([C@H]2CCCN2C)sn1` gave a Dopamine release in experiment [2] of 41%.

In experiment [1], `CCCCc1cc([C@H]2CCCN2C)on1` registered a Ki of 0.0242 µM. In experiment [2], this molecule showed a Dopamine release of 38%.

`CCc1cc([C@@H]2CCCN2C)on1` displayed a Dopamine release in experiment [2] of 46%.

`CN1CCC[C@@H]1c1cc(CO)no1` yielded a Ki in experiment [1] of 0.126 µM. For the same molecule, the Dopamine release in experiment [2] was found to be 41%.

Consider `Cc1cc([C@H]2CCCN2)on1`, for which, in experiment [1], the Ki came out at 0.333 µM. Further, in experiment [2], the Dopamine release came to 43%.

In experiment [2], `c1cncc([C@H]2CCCN2)c1` had a Dopamine release of 93%.

As for `CCc1cc([C@H]2CCCN2)on1`, affinity in experiment [1] was put at a Ki of 0.552 µM. The Dopamine release in experiment [2] is 30%.
